TCR-CD3 inh – blocks the human TCR-CD3 interaction; TAMRA-labeled TCR probe fluorescence, biochemical; inhibition, % at 9.4 µM; 0.37% of 360,000 active; in the data active = inhibition above about 19%;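 note: recombinant mutant TCR 2C K166C tagged with TAMRA read by polarization; 0% = receptor in buffer alone and 100% = receptor with positive control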
PRMT1 inh – blocks human protein arginine methyltransferase 1; Q99873; recombinant PRMT1, activity-based probe fluorescence polarization; inhibition, % at 2.79 µM; AID 652257; 1.3% of 370,000 active;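 active = inhibition above about 21% made by adding two undisclosed values, limit read from the data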
Target sequence (Q99873 whole entry, looked up): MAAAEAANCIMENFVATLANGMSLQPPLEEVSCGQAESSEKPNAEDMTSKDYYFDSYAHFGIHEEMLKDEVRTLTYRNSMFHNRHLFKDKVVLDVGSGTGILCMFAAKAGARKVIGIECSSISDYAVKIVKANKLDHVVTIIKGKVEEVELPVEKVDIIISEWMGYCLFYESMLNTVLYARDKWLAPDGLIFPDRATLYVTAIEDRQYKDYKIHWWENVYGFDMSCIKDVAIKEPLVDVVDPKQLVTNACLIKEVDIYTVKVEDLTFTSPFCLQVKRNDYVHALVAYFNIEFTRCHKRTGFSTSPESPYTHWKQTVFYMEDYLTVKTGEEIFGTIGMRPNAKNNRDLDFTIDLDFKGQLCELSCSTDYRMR
HTRA1 inhibitor – inhibitors of human serine peptidase HTRA1; inhibition, % at 5.96 µM; Q92743; recombinant HTRA1, FP-rhodamine activity-based probe, fluorescence polarization; AID 504803; 0.5% of 340,000 active; in the data active = inhibition above about 36%;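 note: 0% = enzyme with DMSO and 100% = wells lacking enzyme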
mABHD4 FP – inhibits mouse alpha/beta hydrolase domain 4 | Q8VD66 | purified mABHD4, FP-Rh probe fluorescence polarization | inhibition, % at 8.92 µM | 0.54% of 370,000 active;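 active = inhibition exceeding the mean over every tested compound plus 3 SD, cut at about 30% in these data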;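 note: 0% = plate median of compound wells and 100% = S159A mutant with DMSO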
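assay system = mABHD4 protein | compound dosing = single nominal dose of 8.92 µM, 0.89% DMSO final | read-out basis = percent inhibition of probe binding, normalized to plate controls | schedule = Enzyme–compound pre-incubation 45 min, then probe 60 min, both 25 °C | detection = fluorescence polarization, excitation 525 nm, emission 598 nm, BODIPY TMR filters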
SIAE primary – blocks human sialic acid acetylesterase | Q9HAT2 | SIAE FP-Rh probe binding, fluorescence polarization | inhibition, % at 9.66 µM | 0.69% of 370,000 active | AID 1053197;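 active = inhibition above a cutoff: mean of compounds within the control limits plus 3 SD of those, cut at about 17% in these data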;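 note: 0% = plate median of compound wells and 100% = probe without SIAE protein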
SIAE confirm – human SIAE inhibition, confirmation; shares compounds with SIAE primary; SIAE FP-Rh activity-based probe, fluorescence polarization; inhibition, % at 9.66 µM; 13% of 2,300 active; AID 1117263;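 active = mean inhibition of the replicates above the hit cutoff set in the primary screen, cut at about 17% in these data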;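 note: 0% = SIAE with DMSO and probe and 100% = probe without SIAE; inhibitors lower polarization as more probe stays unbound to SIAE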
* hit, by the source's call; . = no result given. Compounds with a hit are over-represented: about 2.6% of the library has one in this group of screens.

SMILES	TCR-CD3 inh	PRMT1 inh	HTRA1 inhibitor	mABHD4 FP	SIAE primary	SIAE confirm
CCOC(=O)N1CCN(S(=O)(=O)c2ccc(C(=O)NNc3nc4c(C)cc(C)cc4s3)cc2)CC1	-11	7	.	16	7	.
COc1ccccc1C1=NOC(Cn2c(NCC3CCCO3)nc3c2c(=O)n(C)c(=O)n3C)C1 (stereo not given)	3	-2	3	-6	17*	0
Cc1nn(-c2ccccc2)c2sc(C(=O)NC3CCCCCC3)cc12	.	0	.	-3	-7	.
O=C1CCC[C@H]2C[C@H](NCc3ccccc3F)CC[C@]23CCCN13	.	1	.	-3	-2	.
Cc1cc(-c2n[nH]c(=S)n2/N=C/c2c[nH]c3ccccc23)n[nH]1	5	8	-3	-7	-2	.
COC(=O)[C@]12C[C@H](CC(=O)NCCC(C)C)C(=O)N(Cc3ccc(Cl)cc3Cl)C1=C[C@H](C(C)(C)C)O[C@@H]2C	.	8	.	-9	-2	.
CN1CCN(C(=O)c2cc3sccc3n2CC(=O)c2ccccc2)CC1	0	2	1	10	1	.
CN(C)c1ccc(CN(CC2CCCO2)C(=O)c2cc3ccccc3o2)cc1 (stereo not given)	5	0	-2	2	20*	-1
CC(COc1ccc(S(C)(=O)=O)cc1)CN1CCC(C(O)(c2ccccc2)c2ccccc2)CC1 (stereo not given)	.	-1	.	-3	0	.
OC(c1ccccc1)c1ccncc1 (stereo not given)	-15	3	10	-14	-2	.
O=C(NCc1ccco1)c1cccc(Nc2nc3ccc(Br)cc3[nH]2)c1	1	-2	6	7	41*	11
CCOc1cc(N2CCOCC2)c(OCC)cc1NC(=O)CSc1ccccc1C(=O)O	2	4	-3	9	9	.
COC(=O)CC1C(=O)NCCN1C(=O)CSc1nc2cc(Cl)ccc2o1 (stereo not given)	2	-2	-2	-4	21*	3
CC(C(=O)NCc1cccs1)n1cccc1 (stereo not given)	2	-1	3	-3	20*	2
O=C(CSc1nc2ccc(Cl)cc2[nH]1)Nc1ccc2[nH]c(=O)[nH]c2c1	-8	5	-5	6	18*	2
c1ccc2c(c1)CCN(C1=Nc3cccc4cccc1c34)C2	6	1	17	9	30*	1
Cc1c(/C=N/O)c2ccccn2c1C(=O)c1ccc(F)cc1	6	-1	-3	2	17*	8
C/C(=N\NC(=O)c1c[nH]c2ccccc12)c1ccc(C)o1	0	5	-1	-16	0	.
O=C(N[C@H](C(=O)N1CCC[C@H]1C(=O)NCCc1ccccc1Cl)c1ccccc1)c1ccc(Cl)c(Cl)c1	6	-4	.	-7	-9	.
COc1ccc(-n2nnnc2C2c3ccccc3C(=O)N2C2CCN(Cc3ccccc3)CC2)cc1 (stereo not given)	5	-3	.	2	21*	4
CCOC(=O)N1CCN(Cc2c(F)cccc2Cl)CC1	1	2	0	11	18*	3
COc1ccccc1CNC(=O)COC(=O)c1ccc(C)s1	5	2	-4	4	23*	4
CCCNC(=O)N1[C@@H](CO)[C@H](c2ccc(C3=CCCC3)cc2)[C@@H]1CN(CC)S(=O)(=O)c1ccccc1[N+](=O)[O-]	.	0	.	-6	4	.
C=CCc1cccc2cc(C(=O)NCCOC)c(=O)oc12	-9	5	-2	9	-6	.
COc1cc2ccc(=O)oc2c(O[C@@H]2O[C@H](CO)[C@@H](O)[C@H](O)[C@H]2O)c1O	6	0	3	3	9	.
SMILES	TCR-CD3 inh	PRMT1 inh	HTRA1 inhibitor	mABHD4 FP	SIAE primary	SIAE confirm
O=c1c(Cc2c(F)cccc2Cl)c(O)ccn1CCc1c[nH]c2ccccc12	-2	0	-1	3	23*	5
COc1ccc(Cn2ccc3ccc(-c4ccc5ccn(C(=O)c6ccccc6)c5c4)cc32)cc1	.	-3	.	0	-11	.
COc1ccc(Nc2nc(-c3cccc(OC)c3O)nc3ccccc23)cc1	-3	-3	15	20	18*	-29
O=C(O)c1cn(-c2ccc(F)c(F)c2)c2c(F)c(F)c(F)c(F)c2c1=O	6	3	-5	2	20*	2
COC(=O)[C@]12CCCCC=C1N(Cc1ccc(OC)cc1)C(=O)[C@@H]2CC(=O)NCc1ccc(C)o1	.	4	.	4	-3	.
Cc1cc(C)c2[nH]c(C(=O)Nc3ccc4c(c3)OCO4)cc2c1	1	-2	9	12	18*	0
O=C(c1nc2ccc(Cl)cn2c1CN1CCC(CO)CC1)N1CCc2ccccc2C1	-1	2	-3	1	2	.
